Laboratory results reported in ChEMBL document CHEMBL1137787 (J Med Chem, 2009).
Calls of active or inactive are those of the source. No cut-off for these calls is given here.

Key:
[1] = target: T1, Metabotropic glutamate receptor 5 (Rattus norvegicus, UniProt P31424); assay: (§1) Positive allosteric modulator activity at rat mGlu5 receptor expressed in HEK293 cells assessed as potentiation of glutamate-induced response relative to glutamate; format: cell-based
[2] = target: Metabotropic glutamate receptor 5 (Rattus norvegicus) (UniProt P31424); assay: Positive allosteric modulator activity at rat mGlu5 receptor expressed in HEK293 cells assessed as fold shift in glutamate induced response at 10 uM; format: cell-based
Metabotropic glutamate receptor 5 (Rattus norvegicus), sequence (P31424 21-1203 limits assumed): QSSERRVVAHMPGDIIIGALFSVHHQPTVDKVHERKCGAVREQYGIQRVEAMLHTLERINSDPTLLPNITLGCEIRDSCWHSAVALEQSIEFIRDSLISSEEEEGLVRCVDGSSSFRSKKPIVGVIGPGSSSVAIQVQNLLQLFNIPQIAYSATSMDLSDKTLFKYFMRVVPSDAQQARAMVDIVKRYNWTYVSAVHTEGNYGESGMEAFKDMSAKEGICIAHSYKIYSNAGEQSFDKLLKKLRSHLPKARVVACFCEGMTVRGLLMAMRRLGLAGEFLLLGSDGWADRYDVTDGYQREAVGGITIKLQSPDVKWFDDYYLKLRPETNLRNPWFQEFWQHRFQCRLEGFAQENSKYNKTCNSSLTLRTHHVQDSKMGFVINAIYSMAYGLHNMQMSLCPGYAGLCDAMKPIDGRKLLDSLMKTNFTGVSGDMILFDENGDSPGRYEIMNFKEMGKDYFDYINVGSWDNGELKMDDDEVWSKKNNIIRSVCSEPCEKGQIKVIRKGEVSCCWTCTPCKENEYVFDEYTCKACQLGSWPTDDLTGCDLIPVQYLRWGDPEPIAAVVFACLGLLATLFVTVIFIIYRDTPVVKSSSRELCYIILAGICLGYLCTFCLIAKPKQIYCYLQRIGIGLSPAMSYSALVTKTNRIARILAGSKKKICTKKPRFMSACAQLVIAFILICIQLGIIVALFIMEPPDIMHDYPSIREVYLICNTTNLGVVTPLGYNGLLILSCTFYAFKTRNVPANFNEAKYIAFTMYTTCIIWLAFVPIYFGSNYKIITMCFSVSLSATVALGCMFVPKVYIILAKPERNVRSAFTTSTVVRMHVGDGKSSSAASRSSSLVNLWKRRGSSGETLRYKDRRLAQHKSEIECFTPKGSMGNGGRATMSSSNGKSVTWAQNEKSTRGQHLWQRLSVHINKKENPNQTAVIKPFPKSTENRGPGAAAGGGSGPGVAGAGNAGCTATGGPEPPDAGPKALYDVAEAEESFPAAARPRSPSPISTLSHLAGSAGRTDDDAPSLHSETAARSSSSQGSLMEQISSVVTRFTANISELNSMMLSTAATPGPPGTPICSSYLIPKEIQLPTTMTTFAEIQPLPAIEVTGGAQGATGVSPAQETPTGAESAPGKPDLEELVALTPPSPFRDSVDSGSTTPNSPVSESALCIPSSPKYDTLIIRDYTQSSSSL

[3] = target: Metabotropic glutamate receptor 1 (Homo sapiens, UniProt Q13255); assay: Antagonist activity at mGlu1 receptor; format: functional
Metabotropic glutamate receptor 1, sequence (Q13255 whole entry): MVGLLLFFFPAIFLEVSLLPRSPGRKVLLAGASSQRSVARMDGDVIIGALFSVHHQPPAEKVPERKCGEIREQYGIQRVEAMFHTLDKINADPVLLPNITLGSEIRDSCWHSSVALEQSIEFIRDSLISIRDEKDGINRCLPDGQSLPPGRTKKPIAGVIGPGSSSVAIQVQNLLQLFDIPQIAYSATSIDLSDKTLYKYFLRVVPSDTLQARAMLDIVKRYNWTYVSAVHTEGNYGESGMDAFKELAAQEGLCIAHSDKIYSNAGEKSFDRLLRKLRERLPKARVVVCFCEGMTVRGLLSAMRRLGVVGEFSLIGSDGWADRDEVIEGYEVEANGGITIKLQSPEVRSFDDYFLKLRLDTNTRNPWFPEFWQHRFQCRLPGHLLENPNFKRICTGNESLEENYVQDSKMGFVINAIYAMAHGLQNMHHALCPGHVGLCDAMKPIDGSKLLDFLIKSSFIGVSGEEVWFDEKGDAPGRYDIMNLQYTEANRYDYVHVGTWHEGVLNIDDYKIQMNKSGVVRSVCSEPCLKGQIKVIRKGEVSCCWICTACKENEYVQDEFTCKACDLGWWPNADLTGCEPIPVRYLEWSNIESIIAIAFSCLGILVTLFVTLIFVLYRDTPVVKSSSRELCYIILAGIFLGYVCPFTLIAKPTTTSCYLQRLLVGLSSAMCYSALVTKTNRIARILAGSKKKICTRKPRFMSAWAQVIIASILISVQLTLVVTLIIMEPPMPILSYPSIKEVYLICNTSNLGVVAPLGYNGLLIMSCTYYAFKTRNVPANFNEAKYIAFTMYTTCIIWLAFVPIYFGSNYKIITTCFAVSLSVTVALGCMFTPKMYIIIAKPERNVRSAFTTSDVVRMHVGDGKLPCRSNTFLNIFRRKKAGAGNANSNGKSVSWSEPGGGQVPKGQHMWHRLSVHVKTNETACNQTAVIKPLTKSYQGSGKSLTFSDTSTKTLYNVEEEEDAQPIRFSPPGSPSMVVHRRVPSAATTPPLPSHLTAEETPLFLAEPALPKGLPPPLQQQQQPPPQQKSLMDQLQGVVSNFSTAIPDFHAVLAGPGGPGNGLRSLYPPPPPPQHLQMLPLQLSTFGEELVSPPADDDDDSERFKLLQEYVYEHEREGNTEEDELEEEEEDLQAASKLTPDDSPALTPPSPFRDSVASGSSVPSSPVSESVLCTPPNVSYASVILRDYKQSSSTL

[4] = target: Metabotropic glutamate receptor 2 (Homo sapiens, UniProt Q14416); assay: Antagonist activity at mGlu2 receptor; format: functional
[5] = target: Metabotropic glutamate receptor 3 (Homo sapiens, UniProt Q14832); assay: Antagonist activity at mGlu3 receptor; format: functional
Metabotropic glutamate receptor 3, sequence (Q14832 whole entry): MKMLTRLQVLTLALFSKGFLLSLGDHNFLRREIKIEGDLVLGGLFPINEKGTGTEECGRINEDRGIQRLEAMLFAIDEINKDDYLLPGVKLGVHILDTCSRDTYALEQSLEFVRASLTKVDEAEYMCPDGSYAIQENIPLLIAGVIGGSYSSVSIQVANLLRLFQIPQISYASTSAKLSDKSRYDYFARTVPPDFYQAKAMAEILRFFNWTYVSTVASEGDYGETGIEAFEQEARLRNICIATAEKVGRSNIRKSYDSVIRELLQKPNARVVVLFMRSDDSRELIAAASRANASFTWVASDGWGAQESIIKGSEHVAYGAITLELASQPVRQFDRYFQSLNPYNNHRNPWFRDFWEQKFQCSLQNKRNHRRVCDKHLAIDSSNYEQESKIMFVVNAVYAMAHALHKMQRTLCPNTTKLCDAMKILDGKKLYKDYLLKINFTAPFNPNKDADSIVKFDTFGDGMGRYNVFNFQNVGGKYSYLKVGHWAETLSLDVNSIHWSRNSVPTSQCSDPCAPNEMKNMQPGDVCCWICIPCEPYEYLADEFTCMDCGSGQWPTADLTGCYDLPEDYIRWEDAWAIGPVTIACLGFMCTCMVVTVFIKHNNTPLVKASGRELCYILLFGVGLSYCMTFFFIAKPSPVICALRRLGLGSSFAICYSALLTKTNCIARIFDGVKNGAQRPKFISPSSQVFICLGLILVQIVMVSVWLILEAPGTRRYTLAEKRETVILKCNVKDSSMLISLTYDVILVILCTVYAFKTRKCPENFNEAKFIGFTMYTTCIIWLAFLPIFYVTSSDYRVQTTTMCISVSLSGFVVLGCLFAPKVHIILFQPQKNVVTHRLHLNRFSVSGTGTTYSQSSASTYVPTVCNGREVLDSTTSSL

[6] = target: Metabotropic glutamate receptor 7 (Homo sapiens, UniProt Q14831); assay: Antagonist activity at mGlu7 receptor; format: functional
[7] = target: Metabotropic glutamate receptor 8 (Homo sapiens, UniProt O00222); assay: Antagonist activity at mGlu8 receptor; format: functional
Rattus norvegicus [8] = assay: Antipsychotic activity in Sprague-Dawley rat assessed as reversal of amphetamine-induced hyperlocomotion administered ip 30 mins before amphetamine-challenge; format: functional, organism-based
Summary of the method: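 Rats were given the test compound i.p. at 3, 10 or 30 mg/kg in 10% Tween 80 vehicle. Thirty minutes later they received amphetamine, 1 mg/kg s.c. Locomotor activity was then measured. Test compound or vehicle alone was also assessed without amphetamine.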

[9] = target: T1, Metabotropic glutamate receptor 5; assay: Antagonist activity at rat mGlu5 receptor expressed in HEK293 cells assessed as inhibition of glutamate-induced response; format: functional, cell-based
[10] = target: Metabotropic glutamate receptor 5 (Rattus norvegicus) (UniProt P31424); assay: Antagonist activity at rat mGlu5 receptor expressed in HEK293 cells assessed as inhibition of glutamate-induced response at 10 uM; format: functional, cell-based; design: scale not given: the % may be the effect or the level left
[11] = target: Metabotropic glutamate receptor 4 (Homo sapiens, UniProt Q14833); assay: Antagonist activity at mGlu4 receptor; format: functional
Rattus norvegicus [12] = assay: Anxiolytic activity against Sprague-Dawley rat Geller-Seifter conflict model assessed as increase punished response rate at 30 mg/kg, ip; format: functional; conditions: route intraperitoneal
Summary of the method: (§2)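 Modified Geller-Seifter conflict schedule with punished and unpunished components. Animals were tested on 1, 3, 10 and 30 mg/kg and on vehicle. Read-out was the number of responses in each component, as mean ± SEM for eighteen animals. Analysis used ANOVA with Newman-Keuls post hoc comparison to vehicle.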

Rattus norvegicus [13] = assay: Anxiolytic activity against ip dosed Sprague-Dawley rat Geller-Seifter conflict model assessed as increase in punished response; format: functional, organism-based; summary of the method: as §2
[14] = target: Metabotropic glutamate receptor 5 (Rattus norvegicus) (UniProt P31424); assay: as §1; format: cell-based

T1 sequence (P31424 whole entry): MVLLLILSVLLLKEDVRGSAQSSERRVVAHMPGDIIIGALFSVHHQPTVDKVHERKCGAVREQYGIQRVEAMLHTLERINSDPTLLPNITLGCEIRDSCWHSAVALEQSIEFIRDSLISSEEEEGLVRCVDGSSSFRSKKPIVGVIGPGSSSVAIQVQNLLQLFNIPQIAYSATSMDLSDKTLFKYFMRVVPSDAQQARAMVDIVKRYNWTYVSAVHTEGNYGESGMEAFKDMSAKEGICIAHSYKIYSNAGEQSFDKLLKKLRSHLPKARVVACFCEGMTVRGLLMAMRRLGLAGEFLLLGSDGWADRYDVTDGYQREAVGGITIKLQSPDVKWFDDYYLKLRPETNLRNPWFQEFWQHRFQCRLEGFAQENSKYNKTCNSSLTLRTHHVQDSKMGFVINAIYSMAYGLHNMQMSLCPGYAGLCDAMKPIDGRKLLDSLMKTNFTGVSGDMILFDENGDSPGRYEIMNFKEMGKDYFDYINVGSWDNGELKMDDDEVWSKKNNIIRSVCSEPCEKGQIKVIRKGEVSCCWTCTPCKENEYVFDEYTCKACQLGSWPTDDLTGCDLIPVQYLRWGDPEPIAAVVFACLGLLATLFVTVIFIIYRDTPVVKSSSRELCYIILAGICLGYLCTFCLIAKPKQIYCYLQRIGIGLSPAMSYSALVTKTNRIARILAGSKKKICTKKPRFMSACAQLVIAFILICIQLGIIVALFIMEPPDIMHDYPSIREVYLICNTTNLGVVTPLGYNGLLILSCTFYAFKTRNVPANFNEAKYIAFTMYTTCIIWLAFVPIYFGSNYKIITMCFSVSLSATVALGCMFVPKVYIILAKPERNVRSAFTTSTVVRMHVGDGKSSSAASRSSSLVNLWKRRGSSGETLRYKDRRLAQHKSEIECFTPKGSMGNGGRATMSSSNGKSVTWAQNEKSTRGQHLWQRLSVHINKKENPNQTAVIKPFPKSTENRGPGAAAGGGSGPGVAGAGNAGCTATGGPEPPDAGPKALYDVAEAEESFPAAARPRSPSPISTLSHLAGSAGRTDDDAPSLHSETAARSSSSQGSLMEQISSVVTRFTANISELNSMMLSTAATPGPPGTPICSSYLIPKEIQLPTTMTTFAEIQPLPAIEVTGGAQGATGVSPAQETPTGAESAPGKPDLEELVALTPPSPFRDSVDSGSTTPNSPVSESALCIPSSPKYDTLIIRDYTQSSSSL

Q: How did the EC50 ([1]; hek293) turn out when `CCc1ncc(C#Cc2ccccc2)cn1` was run?
A: Its EC50 is “Not Active”.

Q: `CNc1ncc(C#Cc2ccccc2)cn1` was tested. Which fold change (FC) [2] did it give?
A: The fold change (FC) was 15.

Q: What about the IC50 [3] of the same molecule?
A: Its IC50 is > 10000 nM.

Q: And the IC50 [4]?
A: The IC50 was > 10000 nM.

Q: And the IC50 [5]?
A: The IC50 was > 10000 nM.

Q: What about the IC50 [6] of the same molecule?
A: Its IC50 is > 10000 nM.

Q: And the IC50 [7]?
A: The IC50 was > 10000 nM.

Q: And the Activity (Rattus norvegicus [8])?
A: The Activity was “Dose-dependent effect”.

Q: What about the EC50 ([1]; read-out: EC50) of the same molecule?
A: Its EC50 is 14.3 nM.

Q: With `COc1ncc(C#Cc2cccc(C)c2)cn1` as the molecule, how does the EC50 ([1]; hek293) read?
A: Its EC50 is “Not Active”.

Q: What does the source list for `Cc1cccc(C#Cc2ncccn2)c1`?
A: IC50 ([9]; read-out: IC50): 10.8 nM; Activity [10]: 100%; IC50 [3]: > 10000 nM; IC50 [4]: > 10000 nM; IC50 [5]: > 10000 nM; IC50 [11]: > 10000 nM; IC50 [6]: > 10000 nM; IC50 [7]: > 10000 nM; Activity (Rattus norvegicus [12]): 300%; Activity (Rattus norvegicus [13]): Dose-dependent effect

Q: With `CSc1ncc(C#Cc2ccccc2)cn1` as the molecule, how does the fold change (FC) [2] read?
A: The fold change (FC) was 11.

Q: And the EC50 ([1]; read-out: EC50)?
A: The EC50 was 120 nM.

Q: `Cc1ccc(C#Cc2cnc(C)nc2)cc1` was tested. Which EC50 ([1]; hek293) did it give?
A: The EC50 was “Not Active”.

Q: `Cc1ccc(C#Cc2ncccn2)cc1` was tested. Which IC50 ([9]; read-out: IC50) did it give?
A: The IC50 was > 10000 nM.

Q: What about the Activity [14] of the same molecule?
A: Its Activity is “inactive”.

Q: Which EC50 ([1]; hek293) does the source give for `Cc1ncc(C#Cc2ccccc2)cn1` here?
A: Its EC50 is “Not Active”.

Q: With `CNc1ncc(C#Cc2ccc(C)cc2)cn1` as the molecule, how does the fold change (FC) [2] read?
A: The fold change (FC) was 5.7.

Q: What about the EC50 ([1]; read-out: EC50) of the same molecule?
A: Its EC50 is 704 nM.

Q: How did the EC50 ([1]; hek293) turn out when `Cc1cccc(C#Cc2cnc(C)nc2)c1` was run?
A: The EC50 was “Not Active”.

Q: `CCc1ncc(C#Cc2cccc(C)c2)cn1` was tested. Which EC50 ([1]; hek293) did it give?
A: The EC50 was “Not Active”.

Q: Which IC50 ([9]; read-out: IC50) does the source give for `C(#Cc1ncccn1)c1ccccc1` here?
A: The IC50 was 195 nM.

Q: What about the Activity [10] of the same molecule?
A: The Activity was 100%.

Q: With `CSc1ncc(C#Cc2cccc(C)c2)cn1` as the molecule, how does the EC50 ([1]; hek293) read?
A: The EC50 was “Not Active”.

Q: `Cc1ccc(C#Cc2cnc(C(C)(C)C)nc2)cc1` was tested. Which EC50 ([1]; hek293) did it give?
A: The EC50 was “Not Active”.

Q: With `CCNc1ncc(C#Cc2ccc(C)cc2)cn1` as the molecule, how does the EC50 ([1]; hek293) read?
A: Its EC50 is “Not Active”.

Q: How did the fold change (FC) [2] turn out when `CC(C)(C)c1ncc(C#Cc2ccccc2)cn1` was run?
A: Its fold change (FC) is 6.

Q: And the EC50 ([1]; read-out: EC50)?
A: The EC50 was 247 nM.

Q: Which EC50 ([1]; hek293) does the source give for `CCNc1ncc(C#Cc2cccc(C)c2)cn1` here?
A: The EC50 was “Not Active”.

Q: Which IC50 ([9]; read-out: IC50) does the source give for `CCOc1ncc(C#Cc2cccc(C)c2)cn1` here?
A: Its IC50 is 21.1 nM.

Q: What about the Activity [10] of the same molecule?
A: The Activity was 100%.

Q: Which fold change (FC) [2] does the source give for `Cc1ccc(C#Cc2cncnc2)cc1` here?
A: The fold change (FC) was 4.2.

Q: `CCc1ncc(C#Cc2ccc(C)cc2)cn1` was tested. Which EC50 ([1]; hek293) did it give?
A: Its EC50 is “Not Active”.

Q: How did the IC50 ([9]; read-out: IC50) turn out when `Cc1cccc(C#Cc2cncnc2)c1` was run?
A: Its IC50 is 7.5 nM.

Q: For `C(#Cc1cncnc1)c1ccccc1`, which IC50 ([9]; read-out: IC50) is on record?
A: Its IC50 is 486 nM.

Q: And the Activity [14]?
A: The Activity was 29%.

Q: For `COc1ncc(C#Cc2ccc(C)cc2)cn1`, which EC50 ([1]; hek293) is on record?
A: The EC50 was “Not Active”.

Q: With `CSc1ncc(C#Cc2ccc(C)cc2)cn1` as the molecule, how does the EC50 ([1]; hek293) read?
A: Its EC50 is “Not Active”.

Q: Which EC50 ([1]; hek293) does the source give for `CCNc1ncc(C#Cc2ccccc2)cn1` here?
A: The EC50 was “Not Active”.

Q: `CCOc1ncc(C#Cc2ccc(C)cc2)cn1` was tested. Which IC50 ([9]; hek293) did it give?
A: Its IC50 is “Not Active”.

Q: What does the source list for `CNc1ncc(C#Cc2cccc(C)c2)cn1`?
A: fold change (FC) [2]: 5.9; EC50 ([1]; read-out: EC50): 21.1 nM

Q: `Cc1cccc(C#Cc2cnc(C(C)(C)C)nc2)c1` was tested. Which EC50 ([1]; hek293) did it give?
A: Its EC50 is “Not Active”.

Q: For `CCOc1ncc(C#Cc2ccccc2)cn1`, which IC50 ([9]; hek293) is on record?
A: Its IC50 is “Not Active”.

Q: Which EC50 ([1]; hek293) does the source give for `COc1ncc(C#Cc2ccccc2)cn1` here?
A: Its EC50 is “Not Active”.
